Reference: the RNAGym collection of RNA variant scans (doi:10.1038/nmeth.2970)

B1: NELF-E aptamer (parent)
chain: CCCAACGACUGCCGAGCGAGAUUACGCUUGAGCGCCCCACUGAGGAUGCCCACGGGCGAUUGGGGCACGG

Variants of: B1
Test: HiTS-RAP
Conditions: with NELF-E (Drosophila)
Procedure, shortened: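 Aptamer DNA templates carrying a T7 promoter and ter site were sequenced on an Illumina GAIIx flowcell, then transcribed in situ by T7 RNA polymerase and halted by GST-Tus (30 minutes, 37°C). Clusters were imaged after 30-minute room-temperature equilibration with NELF-E-mOrange at 0.064 to 1000 nM in HEPES binding buffer, and only the first binding curve was used. Intensities were normalised to sequencing intensity and averaged per sequence. Kd came from weighted Hill fits, keeping fits with variance below 1,000,000.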

Compared with CCCAACGACUUCCGAGCGAGAUUACGCUUGAGCACCCCACUGAGGAUGCCCACGGGCGAUUGGGGCACGG [G11U G34A], CCCAACGACUACCGAGCGAGAUUACGCUUGAGCGCCCCACCGAGGAUGCCCACGGGCGAUUGGGGCACGG [G11A U41C] is 12-fold higher in Kd: 6.7 nM for the first, 83.6 nM for the second. The first binds more tightly here.

Going from CCCAACGACUACCGAGCGAGAUUACGCUUGAGCGCCCCACGGAGGAUGCCCACGGGCGAUUGGGGCACGG [G11A U41G] to CCCAACGACUACCGAGCGAGAUUACGCUUGAGCGCCCCACAGAGGAUGCCCACGGGCGAUUGGGGCACGG [G11A U41A], the Kd rises from 6.14 nM to 77 nM (13-fold). The first binds more tightly here.

CCCAACGACUUCCGAGCGAGAUUAGGCUUGAGCGCCCCACUGAGGAUGCCCACGGGCGAUUGGGGCACGG [G11U C25G] and CCCAACGACUACCGAGCGAGAUGACGCUUGAGCGCCCCACUGAGGAUGCCCACGGGCGAUUGGGGCACGG [G11A U23G] are within 1.5-fold of each other in Kd: 4.89 nM for the first, 5.54 nM for the second.

CCCAACGACUUCGGAGCGAGAUUACGCUUGAGCGCCCCACUGAGGAUGCCCACGGGCGAUUGGGGCACGG [G11U C13G] and CCCAACGACUUCUGAGCGAGAUUACGCUUGAGCGCCCCACUGAGGAUGCCCACGGGCGAUUGGGGCACGG [G11U C13U] are within 1.5-fold of each other in Kd: 5.71 nM for the first, 6.19 nM for the second.

CCCAACGACUUCAGAGCGAGAUUACGCUUGAGCGCCCCACUGAGGAUGCCCACGGGCGAUUGGGGCACGG [G11U C13A] and CCCAACGACUUCCGAGCGAGAUUACGCUUGAGCGCCCCACUGAGGAUGCCCACGGGCGAUUGGGGCUCGG [G11U A67U] are within 1.5-fold of each other in Kd: 6.58 nM for the first, 9.06 nM for the second.

CCCAACGACUUCCGAGCGAGAUUACGCUUGAGCGCCCCACUGAGGAUGCCCACGGGCGAUUGGGGCGCGG [G11U A67G] and CCCAACGACUUCCGGGCGAGAUUACGCUUGAGCGCCCCACUGAGGAUGCCCACGGGCGAUUGGGGCACGG [G11U A15G] are within 1.5-fold of each other in Kd: 6.41 nM for the first, 6.22 nM for the second.

CCCAACGACUUCCGUGCGAGAUUACGCUUGAGCGCCCCACUGAGGAUGCCCACGGGCGAUUGGGGCACGG [G11U A15U] and CCCAACGACUACCGAGGGAGAUUACGCUUGAGCGCCCCACUGAGGAUGCCCACGGGCGAUUGGGGCACGG [G11A C17G] are within 1.5-fold of each other in Kd: 7.47 nM for the first, 6.96 nM for the second.

Going from CCCAACGACUUCCGAGCGAGAUUACGCUUGAGCGCCCCACUGAGGAUGCCCGCGGGCGAUUGGGGCACGG [G11U A52G] to CCCAACGACUUCCGAGCGAGAUUACGCUUGAGCGCCCCACUGAGGAUGCCCUCGGGCGAUUGGGGCACGG [G11U A52U], the Kd rises from 3.84 nM to 16.5 nM (4.3-fold). The first binds more tightly here.

CCCAACGACUUCCGAGCGAGUUUACGCUUGAGCGCCCCACUGAGGAUGCCCACGGGCGAUUGGGGCACGG [G11U A21U] and CCCAACGACUUCCGAGCGAGGUUACGCUUGAGCGCCCCACUGAGGAUGCCCACGGGCGAUUGGGGCACGG [G11U A21G] are within 1.5-fold of each other in Kd: 5.9 nM for the first, 7.69 nM for the second.

CCCAACGACUUCCGAGCGAGAUUACGCUUAAGCGCCCCACUGAGGAUGCCCACGGGCGAUUGGGGCACGG [G11U G30A] and CCCAACGACUUCCGAGCGAGAUUACGCUUGAGCGCCCCACUGAGGAUGCCCACGUGCGAUUGGGGCACGG [G11U G55U] are within 1.5-fold of each other in Kd: 5.79 nM for the first, 7.1 nM for the second.

CCCAACGACUUCCGAGCGAGAUUACGCUUGAGCGCCCCACUGAGGAUGCCCACGAGCGAUUGGGGCACGG [G11U G55A] and CCCAACGACUUCCGAGCGAGAGUACGCUUGAGCGCCCCACUGAGGAUGCCCACGGGCGAUUGGGGCACGG [G11U U22G] are within 1.5-fold of each other in Kd: 8.79 nM for the first, 6.4 nM for the second.

CCCAACGACUUCCGAACGAGAUUACGCUUGAGCGCCCCACUGAGGAUGCCCACGGGCGAUUGGGGCACGG [G11U G16A] and CCCAACGACUUCCGAUCGAGAUUACGCUUGAGCGCCCCACUGAGGAUGCCCACGGGCGAUUGGGGCACGG [G11U G16U] are within 1.5-fold of each other in Kd: 6.06 nM for the first, 6.7 nM for the second.

CCCAACGACUUCCGAGCGAUAUUACGCUUGAGCGCCCCACUGAGGAUGCCCACGGGCGAUUGGGGCACGG [G11U G20U] and CCCAACGACUUCCGAGCGAAAUUACGCUUGAGCGCCCCACUGAGGAUGCCCACGGGCGAUUGGGGCACGG [G11U G20A] are within 1.5-fold of each other in Kd: 7.02 nM for the first, 5.7 nM for the second.

CCCAACGACUUCCGAGCGAGAUUACUCUUGAGCGCCCCACUGAGGAUGCCCACGGGCGAUUGGGGCACGG [G11U G26U] and CCCAACGACUUCCGAGCGAGAUUACACUUGAGCGCCCCACUGAGGAUGCCCACGGGCGAUUGGGGCACGG [G11U G26A] are within 1.5-fold of each other in Kd: 6.79 nM for the first, 5.08 nM for the second.

CCCAACGACUACCGAGCGAGAUUACGCCUGAGCGCCCCACUGAGGAUGCCCACGGGCGAUUGGGGCACGG [G11A U28C] and CCCAACGACUUCCGAGCGAGAUUACGCUUGAGCGCCCCGCUGAGGAUGCCCACGGGCGAUUGGGGCACGG [G11U A39G] are within 1.5-fold of each other in Kd: 9.79 nM for the first, 11.4 nM for the second.

Compared with CCCAACGACUUCCGAGCGAGAUUACGCUUGAGCGCCCCUCUGAGGAUGCCCACGGGCGAUUGGGGCACGG [G11U A39U], CCCAACGACUAGCGAGCGAGAUUACGCUUGAGCGCCCCACUGAGGAUGCCCACGGGCGAUUGGGGCACGG [G11A C12G] is 3-fold lower in Kd: 21.3 nM for the first, 7.18 nM for the second. The second binds more tightly here.

CCCAACGACUUCCGAGGGAGAUUACGCUUGAGCGCCCCACUGAGGAUGCCCACGGGCGAUUGGGGCACGG [G11U C17G] and CCCAACGACUUCCGAGUGAGAUUACGCUUGAGCGCCCCACUGAGGAUGCCCACGGGCGAUUGGGGCACGG [G11U C17U] are within 1.5-fold of each other in Kd: 5.84 nM for the first, 5.76 nM for the second.

Compared with CCCAACGACUUCCGAGCGAGAUUACGCUUGAGCGCCCCACUGAGGAUGCCCACAGGCGAUUGGGGCACGG [G11U G54A], CCCAACGACUUCCGAGCGAGAUUACGCUUGAGCGCCCCACUGAGGAUGCCCACGGGCGAUUGGGGCACGG [G11U] is 2.5-fold lower in Kd: 14.1 nM for the first, 5.7 nM for the second.

CCCAACGACUCCCGAGCGAGAUUACGCUUGAGCGCCCCACUGAGGAUGCCCACGGGCGAUUGGGGCACGG [G11C] and CCCAACGACUACCUAGCGAGAUUACGCUUGAGCGCCCCACUGAGGAUGCCCACGGGCGAUUGGGGCACGG [G11A G14U] are within 1.5-fold of each other in Kd: 6.3 nM for the first, 6.48 nM for the second.
